Source: PubChem BioAssay (several laboratories)
Efflux pump mplx – inhibitors of Candida efflux pumps in yeast, primary screen, S. cerevisiae, Nile Red, multiplex. S. cerevisiae Candida pump triplex. inhibition, % at 10 µM. 330,000 compounds, 0.44% hits. AID 485275, 2010;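 active means plate passing quality check with inhibition over a set limit, or well fluorescence over plate mean plus 4 SD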;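 further: Nile Red retained in pooled yeast measured as flow cytometry median fluorescence; 0% = buffer negative control and 100% = Enniatin B positive control; higher means more Nile Red kept so more efflux inhibition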
T cruzi inh – inhibitors of intracellular T. cruzi growth, primary screen, luminescence, NIH3T3 host cells | T. cruzi beta-gal in NIH3T3, 90 h | inhibition, % (concentration not given with the values) | 300,000 compounds, 1.4% hits | AID 1885, 2009;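 active means mean inhibition across valid replicates above about 55%, limit read from the data; inconclusive means mean below that limit but half or more replicates reach it; inactive means mean below it, under half of replicates reach it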;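 further: signal also drops with host cell toxicity which is not excluded here; 0% = plate median of DMSO wells and 100% = zero luminescence signal; higher percent means less beta-gal luminescence so fewer parasites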
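Material: NIH/3T3 host cells with β-galactosidase reporter T. cruzi; Input: 5,000 host fibroblasts per well; Medium: DMEM, 2% fetal bovine serum; Compound: 50 nL DMSO compound solution per well; Schedule: 3 h host attachment, then at least 90 h co-culture; Detection: luminescent β-galactosidase signal after 60 min lysis.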
SUMO Mot1 rescue – yeast Mot1-301 growth rescue at high temperature, primary screen, SUMOylation pathway inhibitor project, S. cerevisiae, ATP luminescence, 38.5C; 320,000 compounds, 1% hits; growth rescue, % at 18.8 µM; AID 2716, 2010; S. cerevisiae Mot1-301 growth rescue; percent above DMSO median, 100 means doubled;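 active means every valid replicate shows activation above 250% relative to neutral control wells; inactive means the rest, any valid replicate at or below 250%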;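 further: OY570 slx delta 5 strain wells were the positive control but not used for scaling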
CSC inhib – cancer stem cell viability inhibitors, primary screen, luminescence; cancer stem cell-like cells viability; inhibition, % at 7.5 µM; 300,000 compounds, 1.1% hits; AID 2717, 2010; in the data active means inhibition above about 75%; inconclusive means no clear call, values can overlap the other calls; tested in HMLE shEcad cells
Beta cell apopt – inhibitors of cytokine-induced beta cell apoptosis, primary screen, luminescence | INS-1E cytokine-induced death, ATP luminescence, 48 h; percent of positive-control rescue, neutral wells zero | protection from apoptosis, % (no concentration beside the values) | 300,000 compounds, 0.8% hits | AID 435005, 2010;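 active means Every replicate reaches about 75%, or at least half do and their mean reaches it too, limit read from the data; inconclusive means At least half of replicates reach the limit but their mean does not; inactive means Under half of replicates reach the limit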;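 further: 0% = cytokine-treated negative control wells and 100% = positive control rescue; higher means more ATP so stronger rescue from cytokine killing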
WT yeast gro inh – growth inhibition of WT strain, primary screen, mitochondrial fusion inhibitor project, WT and mutant strains, chemical genetic; inhibition, % at 10 µM; mitochondrial fusion phenotypic screen; 190,000 compounds, 2.1% hits; in the data active means inhibition above about 58%; tested in S. cerevisiae
The depositor's hits bear a star; u = inconclusive; x = no result given. Only some compounds are listed: those with a hit (about 4.8% of all), similar ones and a draw of the others.

SMILES | Efflux pump mplx | T cruzi inh | SUMO Mot1 rescue | CSC inhib | Beta cell apopt | WT yeast gro inh
CCOc1ccc(C(C(=O)NC2CCCC2)N(Cc2ccccc2)C(=O)c2nsc(Cl)c2Cl)cc1 (configuration not stated) | 0 | 43 | 4 | 34 | 5 | 62*
Cc1ccc(S(=O)(=O)N2CCC(c3nc4c(nnn4Cc4ccccc4)c(=O)[nH]3)CC2)cc1 | 1 | 15 | -3 | 20 | -4 | 16
CC(C)n1nc(C(=O)Nc2nnc(C3CC3)s2)c2ccccc2c1=O | 0 | -6 | -2 | -5 | 0 | 7
COc1ccc(-c2noc(CCC(=O)N3CCN(c4ccc(Cl)cc4)CC3)n2)cc1 | 0 | x | x | x | x | x
CCOc1ccc(/C=N/Nc2nc(C)cs2)c(O)c1 | 0 | -10 | -17 | -12 | -7 | x
S=C(NCc1ccccc1)N1CCn2cccc2C1c1cccnc1 (configuration not stated) | x | 59* | x | x | x | -25
Cc1cc(NC(=S)Nc2ccc(C)c(Cl)c2)n[nH]1 | 0 | 33 | 13 | 0 | 1 | 75*
CN(C)CCOc1ccc(/C(=C(/CCCl)c2ccccc2)c2ccccc2)cc1 | 0 | 62* | x | x | x | x
CC(C)(C)C(=O)Nc1ccccc1C(=O)NCc1cccnc1 | 0 | 14 | -20 | -14 | -3 | x
Cn1c(=O)c2c(ncn2CC(=O)N(Cc2ccccc2)c2ccccn2)n(C)c1=O | 0 | -2 | 299* | -12 | 1 | 9
c1ccc(CN2CCC(Nc3nc(-c4cccnc4)nc4ccccc34)CC2)cc1 | 0 | 59* | x | -1 | 8 | 6
COc1ccccc1CNC(=O)COC(=O)C1CCN(c2ccc(C(F)(F)F)cn2)CC1 | 0 | -15 | -8 | -4 | -4 | x
O=C(CN1CCN(S(=O)(=O)c2ccc3ccccc3c2)CC1)Nc1ccc2c(c1)CCC2 | 1 | 12 | 6 | 16 | -9 | 7
O=C(OCc1cc(Cl)ccc1OC(F)F)c1cncc(Br)c1 | 0 | -6 | -4 | -14 | -3 | 60*
C=CC[n+]1c(-c2ccc(OCC)cc2)csc1NNC(=O)Nc1ccccc1 | 0 | 21 | 20 | u | 99* | 38
CCOc1cccc2sc(Nc3nc4ccc(NC(C)=O)cc4s3)nc12 | 0 | 57* | -7 | -10 | 28 | -14
CN1CCN(c2ccc(S(=O)(=O)N3CCCCC3)cc2NC(=O)CCc2ccccc2)CC1 | 0 | x | 3 | x | 2 | x
O=C(CNC(=O)C1COc2ccccc2O1)N/N=C/c1ccc(O)cc1O (configuration not stated) | 0 | -26 | -19 | 78* | 20 | 7
Cc1ccc(CC2C(=O)N(c3ccccc3)C(=O)C2C)cc1 (configuration not stated) | 0 | -4 | 5 | -12 | 0 | x
O=C1CNC(=O)N1CC(O)Cn1c2ccccc2c2ccccc21 (configuration not stated) | 0 | 3 | -2 | x | 0 | -6
CCCOc1ccc(NC(=O)OC2CCN(C)CC2)cc1 | 0 | 55* | -6 | -1 | -11 | -9
CC(C)(C)C(=O)Cn1c(=N)n(Cc2ccccc2)c2ccccc21 | 0 | 30 | 9 | 3 | 4 | 70*
CC(C)(C)N1C(=O)[C@H]2[C@@H](c3ccc(Br)cc3)N3C(=O)N(c4cccc(Br)c4)C(=O)[C@@]3(Cc3ccccc3)[C@H]2C1=O | 0 | 58* | -25 | -13 | 1 | x
COc1ccc(-c2[nH]ncc2CNC(C)c2cn(C)nc2C)c(F)c1 (configuration not stated) | 0 | -10 | 9 | -4 | -4 | -6
O=c1c(Cl)c(NCc2ccco2)cnn1C12CC3CC(CC(C3)C1)C2 | 0 | 12 | 6 | -2 | 2 | -17
SMILES | Efflux pump mplx | T cruzi inh | SUMO Mot1 rescue | CSC inhib | Beta cell apopt | WT yeast gro inh
COc1ccc(-c2nn(-c3ccccc3)cc2/C=C2/SC(=S)N(CCC(=O)O)C2=O)c(C)c1 | 0 | 13 | -9 | 85* | 5 | x
Cc1cccc(/C=N/Nc2cc(N3CCOCC3)nc(N3CCOCC3)n2)c1 | 0 | 69* | 12 | 46 | 9 | 21
CCOC(=O)C1=C(C)NC(C)=C(C(=O)OCC)C1C(=O)OCC(=O)N(CC)C1CCS(=O)(=O)C1 (configuration not stated) | 0 | -9 | 167 | -10 | 1 | 9
Cc1ccc2nc(N(CCCN(C)C)C(=O)COc3ccc(Cl)cc3)sc2c1 | 0 | 41 | -29 | -16 | 3 | 91*
Clc1cccc(CNc2nc(-c3cccnc3)nc3ccccc23)c1 | x | 63* | x | x | x | x
CCOc1ccc(C(=O)Nc2ccc(N3CCN(C)CC3)cc2)cc1 | 0 | 8 | -7 | -7 | -3 | x
O=C(O)CCC(=O)Nc1ccccc1Oc1ccccc1 | 0 | -12 | 0 | 5 | x | 9
Cc1cc(NC(=S)N(Cc2cccc(Br)c2)CC2CCC(C(=O)O)CC2)ccc1Cl (configuration not stated) | x | -10 | x | x | x | 71*
Cc1cccc(NC(=S)NNC(=O)c2cc3c(s2)CCC(C)C3)c1C (configuration not stated) | 0 | 17 | -3 | x | 0 | -14
c1ccc(-c2cc3ccccc3nc2N2CCCC2)cc1 | 0 | 4 | -4 | 25 | 0 | -8
CCn1c2ccccc2c2cc(NC(=O)CN(C)CC(=O)Nc3ccc(N4CCOCC4)cc3)ccc21 | 0 | 8 | 6 | 80* | 2 | 18
O=C(NCCCn1ccnc1)C(Cc1ccccc1)N1C(=O)c2ccccc2C1=O (configuration not stated) | 0 | -15 | -10 | 6 | 4 | 58*
COc1ccc(NC(=S)Nc2cc(-c3ccccc3)[nH]n2)cc1Cl | 0 | 41 | 0 | 49 | -1 | 66*
Cc1onc(-c2ccccc2Cl)c1C(=O)Nc1nnc(-c2ccc(Br)cc2)s1 | 0 | 3 | -19 | 53 | 8 | 68*
CC(C)(C)c1ccc(NC(=O)c2ccccc2)c([N+](=O)[O-])c1 | 0 | 13 | -21 | x | 3 | 66*
COc1ccc(NCC(=O)Nc2ccc(C#N)cc2)cc1Cl | 0 | 30 | -4 | -11 | 8 | 20
CCCCCCCN1CCN=C1Nc1ccccc1 | 0 | x | 5 | 5 | -6 | x
Cc1ccccc1OCCCCn1cnc2ccccc21 | 0 | -16 | x | 4 | 103* | 46
CCc1ccc(CN(C)C(C)C(=O)NCc2ccccc2)cc1 (configuration not stated) | 0 | 8 | -13 | -7 | 5 | x
CCCC(=O)NC(c1ccccc1)c1ccc2cccnc2c1O (configuration not stated) | 0 | 58* | -5 | 108* | 99* | x
O=C1C=C(O)C(n2cncn2)C(c2cc(F)ccc2F)C1 (configuration not stated) | 0 | -11 | -13 | x | x | 2
